Measured values published in ChEMBL document CHEMBL4130342, “New semi-synthetic analogs of oleuropein show improved anticancer activity in vitro and in vivo” (Eur J Med Chem, 2017).

How the values were obtained:
PBMC [1] = experiment: Induction of apoptosis in human PBMC assessed as necrotic cells at 500 ug/ml after 24 hrs by propidium iodide staining-based flow cytometric method (reference value: 1%); format: cell-based
B16-F1 [2] = experiment: Antitumor activity against mouse B16-F1 cells allografted in C57BL/6 mouse assessed as tumor volume at 300 ug, ip administered every other day up to day 29 measured on day 29 post last dose (reference value: 2.83 cm'3); format: functional
Outline: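 Male C57BL/6 mice, 6-8 weeks old, received 10^5 B16.F1 cells sc in the right flank on day 0. From day 11 (palpable tumors), 5 mice/group were randomized and given ip doses in 200 µL PBS every other day, 8 doses in total, up to day 29. Control group received PBS. Tumors were measured by caliper every two days; volume = 1/2(length × width²).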

B16-F1 [3] = experiment: Induction of apoptosis in mouse B16-F1 cells assessed as necrotic cells at 283.90 uM after 24 hrs by propidium iodide staining-based flow cytometric method (reference value: 0.4%); format: functional
[4] = Antiproliferative activity against human FM3 cells after 72 hrs by MTT reduction assay; format: functional, cell-based
Outline: (§1)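 MTT reduction assay; adherent lines left to adhere overnight, suspension lines (HL-60, K562) seeded on the day. […] Incubation was 72 h at 37°C, with MTT added for the last 4 h. OD read at 545 nm (reference 690 nm). IC50 from 100(A0-A)/A0=50; means ± SD of 3 independent experiments.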

PBMC [5] = experiment: Induction of apoptosis in human PBMC assessed as late apoptotic cells at 600 ug/ml after 24 hrs by propidium iodide staining-based flow cytometric method (reference value: 0.6%); format: cell-based
Mus musculus [6] = experiment: (§2) In vivo induction of tumor-reactive immune response in C57BL/6 mouse allografted with mouse B16-F1 cells assessed as splenocyte-mediated syngeneic mouse B16-F1 cell lysis at 300 ug, ip administered every other day up to day 29 measured on day 29 post last dose by flow cytometric method (reference value: 3.3 to 3.9); format: functional
Outline: (§3)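 Male C57BL/6 mice (6-8 wk) were injected sc in the right flank with 10⁵ B16.F1 cells in PBS on day 0. From day 11, when tumors were palpable, they received ip doses in 200 µL PBS every other day (8 doses; 5 mice/group). On day 29, splenocytes were co-cultured unstimulated with targets at E:T 100:1 for 6 h at 37°C. CD107a/b MFI was read by flow cytometry, 2 mice/group tested individually.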

B16-F1 [7] = experiment: Induction of apoptosis in mouse B16-F1 cells assessed as necrotic cells at 283.90 uM after 48 hrs by propidium iodide staining-based flow cytometric method (reference value: 1%); format: functional
B16-F1 [8] = experiment: Induction of apoptosis in mouse B16-F1 cells assessed as late apoptotic cells at 283.90 uM after 48 hrs by propidium iodide staining-based flow cytometric method (reference value: 0.5%); format: functional
Mus musculus [9] = experiment: as §2, with “600” for “300”; format: functional; outline: as §3
PBMC [10] = experiment: Induction of apoptosis in human PBMC assessed as late apoptotic cells at 400 ug/ml after 24 hrs by propidium iodide staining-based flow cytometric method (reference value: 0.6%); format: cell-based
PBMC [11] = experiment: Induction of apoptosis in human PBMC assessed as necrotic cells at 150 ug/ml after 24 hrs by propidium iodide staining-based flow cytometric method (reference value: 1%); format: cell-based
SK-BR-3 = experiment: Antiproliferative activity against human SKBR3 cells after 72 hrs by MTT reduction assay; format: functional, cell-based; details: SK-BR-3, 72 h; outline: as §1
PBMC [12] = experiment: Induction of apoptosis in human PBMC assessed as early apoptotic cells at 400 ug/ml after 24 hrs by propidium iodide staining-based flow cytometric method (reference value: 0.1%); format: cell-based

**Q.** With `C/C=C1/[C@H](O[C@@H]2O[C@H](CO)[C@@H](O)[C@H](O)[C@H]2O)OC=C(C(=O)OC)[C@H]1CC(=O)OCCc1ccc(O)c(O)c1` [OLEUROPEIN] as the compound, how does the Activity (PBMC [1]) read?
**A.** 10.3%

**Q.** What about the Activity (B16-F1 [2]) of the same compound?
**A.** 2.41 cm3

**Q.** What about the Activity (B16-F1 [3]) of the same compound?
**A.** 2.1%

**Q.** And the IC50 [4]?
**A.** 269 to 275 µM

**Q.** What about the Activity (PBMC [5]) of the same compound?
**A.** 12.4%

**Q.** And the Flu intensity (Mus musculus [6])?
**A.** 3.2 - 3.9

**Q.** And the Activity (B16-F1 [7])?
**A.** 4.2%

**Q.** And the Activity (B16-F1 [8])?
**A.** 9.8%

**Q.** What about the Flu intensity (Mus musculus [9]) of the same compound?
**A.** 6.6 - 7.5

**Q.** And the Activity (PBMC [10])?
**A.** 3%

**Q.** What about the Activity (PBMC [11]) of the same compound?
**A.** 2.5%

**Q.** What about the IC50 (SK-BR-3) of the same compound?
**A.** 160 µM

**Q.** What about the Activity (PBMC [12]) of the same compound?
**A.** 1.6%
